Wee1 stabilizer: Wee1 degradation inhibitors, primary screen, cell-based, HeLa, Wee1K328M-luciferase, luminescence | HeLa Luc-Wee1K328M stability; 100% = proteasome inhibitor MG132 effect | AID 1321, 2008 | Wee1-like protein kinase (Homo sapiens), P30291 | hit rate 1.2% among 220,000 | reporter increase, % at 5 µM;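 active means activation above the mean of all tested compounds plus 3 SD, set per screening run, cut at about 8.8% in these data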;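 further: cells exposed to compound for 20 h before luminescence read; 0% = DMSO alone and 100% = MG132 at 30 µM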
NCF1 inh: p47phox/p22phox peptide binding inhibitors, primary screen, biochemical, uHTS, NADPH oxidase regulatory subunit | Neutrophil cytosol factor 1 (Homo sapiens), P14598 | fluorescence polarization, 2 h | inhibition, % at 24.7 µM | hit rate 0.53% among 220,000;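 further: 0% = p47phox with labelled peptide and 100% = labelled peptide alone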
Target sequence (P14598 whole entry, looked up): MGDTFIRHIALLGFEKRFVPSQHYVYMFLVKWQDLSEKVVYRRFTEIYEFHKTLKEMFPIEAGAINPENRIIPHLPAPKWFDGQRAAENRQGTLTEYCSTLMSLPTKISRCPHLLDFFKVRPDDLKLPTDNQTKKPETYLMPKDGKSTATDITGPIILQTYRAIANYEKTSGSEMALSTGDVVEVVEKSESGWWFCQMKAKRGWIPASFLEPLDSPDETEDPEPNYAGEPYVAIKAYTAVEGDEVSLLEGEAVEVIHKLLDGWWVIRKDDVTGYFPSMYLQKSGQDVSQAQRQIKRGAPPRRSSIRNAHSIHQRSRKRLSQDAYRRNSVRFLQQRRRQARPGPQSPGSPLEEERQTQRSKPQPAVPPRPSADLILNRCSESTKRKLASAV
14-3-3 Bad inh: inhibitors of 14-3-3 zeta/Bad binding, primary screen, biochemical, TR-FRET, bovine 14-3-3 zeta | hit rate 0.71% among 220,000 | TR-FRET 14-3-3zeta/Dy647-pBad peptide displacement, 1 h | 14-3-3 protein zeta/delta (Bos taurus), P63103 | inhibition, % at 21.7 µM | AID 781, 2007;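 active means inhibition above about 70%, limit read from the data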;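 further: 0% = full 14-3-3 plus peptide FRET controls and 100% = background without 14-3-3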
Target sequence (P63103 whole entry, looked up): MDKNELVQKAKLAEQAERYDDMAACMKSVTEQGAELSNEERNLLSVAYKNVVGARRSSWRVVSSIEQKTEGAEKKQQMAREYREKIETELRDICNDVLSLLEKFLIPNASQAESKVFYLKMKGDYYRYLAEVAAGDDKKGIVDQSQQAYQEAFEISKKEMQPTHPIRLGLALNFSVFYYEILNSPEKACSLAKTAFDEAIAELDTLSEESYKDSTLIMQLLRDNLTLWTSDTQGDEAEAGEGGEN
eIF4E-4G inh: eIF4E–eIF4G protein interaction inhibitors, primary screen, biochemical, uHTS, TR-FRET, eIF4GI fragment. TR-FRET eIF4E-eIF4GI(517-606) binding, 2 h. inhibition, % at 21.7 µM. hit rate 0.37% among 220,000;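 further: 0% = full FRET control wells and 100% = background wells lacking eIF4GI fragment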
RBBP9 inhibitor: human RBBP9 inhibitors, primary screen, biochemical, fluorescence polarization, FP-Rh probe, HTS; hit rate 0.2% among 220,000; Serine hydrolase RBBP9 (Homo sapiens), O75884; AID 1515, 2009; recombinant RBBP9; inhibition, % at 7.94 µM;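 active means inhibition above the campaign mean of all tested compounds plus 3 SD, cut at about 14% in these data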;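 further: plate controls were DMSO wells with RBBP9 for no effect and wells lacking RBBP9 protein for full effect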
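Measured by: FP readout at 525/598 nm; material: recombinant human RBBP9; also added: Serine-hydrolase probe FP-Rh, 375 nM pre-mixing; medium: Tris buffer pH 8.0, NaCl, Pluronic; replication: one well per compound; doses: one concentration, 7.94 µM nominal, 0.794% DMSO; timing: preincubation 30 min plus labeling 45 min at 25 °C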
Wee1 degr conf: Wee1 degradation inhibitors, confirmation, cell-based, HeLa, Wee1K328M-luciferase, luminescence, triplicate; hit rate 4% among 1,100; shares compounds with Wee1 stabilizer; activation, % at 5 µM; HeLa Luc-Wee1K328M degradation; vehicle 0%, proteasome-blocked wells 100%; in the data active means activation above about 8.9%
RBBP9 confirm: human RBBP9 inhibitors, retest, confirmation, biochemical, fluorescence polarization, FP-Rh probe, triplicate; shares compounds with RBBP9 inhibitor; recombinant RBBP9; inhibition, % at 7.94 µM; hit rate 36% among 410;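 active means inhibition above the hit cutoff derived for the primary screen, cut at about 15% in these data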;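 further: 0% = RBBP9 with DMSO and 100% = wells lacking RBBP9 protein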
* marks the source's active call; other numbers are inactive results; nt = not tested or not shown; [ ] = remark or other dose. Hits are enriched below; roughly 2.8% of the tested compounds scored in any of these assays.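 How the source made its calls, unless noted: active means inhibition above about 30% (limit read from the data); inactive means the rest.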

SMILES	Wee1 stabilizer	NCF1 inh	14-3-3 Bad inh	eIF4E-4G inh	RBBP9 inhibitor	RBBP9 confirm	others
CC(C)c1ccc(NC(=O)C(c2ccc3c(c2)OCO3)N2CCCCC2)cc1 (stereo unspecified)	1.6	-17.1	-3.0	-1.9	-5.6	nt
CC(C)(C)c1ccc(OC(=O)Nc2ccc(O)c(C(=O)O)c2)cc1	-3.3	-14.8	-2.8	-0.9	-3.3	nt
CCN(CC)C(=O)C(=O)c1cccn1-c1ccccc1C#N	0.8	3.0	nt	nt	20.7*	7.1
Cc1c(NC(=O)COC(=O)c2ccc(Br)o2)c(=O)n(-c2ccccc2)n1C	4.0	2.5	10.1	2.4	-2.4	nt
CCOC(=O)C(Cc1ccccc1)NC(=O)Cn1nnc(-c2ccc(SC)cc2)n1 (stereo unspecified)	13.0*	-15.3	-6.2	0.6	2.8	nt	Wee1 degr conf=4.4
Cc1ccc(C(=O)C[n+]2cc(-c3ccc(C)cc3)n3c2CCCCC3)cc1	1.9	-5.4	16.5	3.6	21.4*	2.8
Cc1ccn2c(NCc3ccccc3)c(-c3cccs3)nc2c1	2.4	-11.7	-18.4	2.8	-2.9	nt
CCCC(=O)n1nc(-c2ccc(C)cc2)nc1NCc1ccco1	10.2*	1.6	-9.3	-1.3	16.5*	8.6
Cc1ccc(S(=O)(=O)CCc2nnc(NC(=O)c3ccco3)s2)cc1	-0.6	-3.7	-3.9	-2.0	-0.9	nt
CCOc1ccc(-c2nc(CCl)cs2)cc1OC	7.2	-0.5	-2.2	2.9	6.8	nt
NC(=O)CC1Nc2cccc3cccc(c23)NC1=O (stereo unspecified)	-1.8	3.7	8.5	-1.2	28.8*	6.5
CC(=O)N1CCN(c2c(F)c(F)c(C(F)(F)F)c(F)c2F)CC1	1.3	6.0	-2.8	1.3	0.1	nt
CCC(=O)NC1=C(Cl)C(=O)C(NC(=O)CC)=C(Cl)C1=O	2.3	49.6*	26.0	7.7	58.7*	64.9*
COc1ccc(NC2c3ncccc3C(=O)N2Cc2cccs2)cc1 (stereo unspecified)	-1.1	-6.8	3.1	-0.6	-3.5	nt
C#CCOCCOCCOCCNc1nc(N2CCN(C(=O)[C@H](Cc3ccc(O)cc3)n3cc([C@@H](N)C(C)CC)nn3)CC2)nc(N2CCN(C(=O)[C@H](Cc3cc4ccccc4[nH]3)n3cc([C@@H](N)C(C)CC)nn3)CC2)n1 (stereo partly specified)	0.5	nt	41.2	0.6	0.8	nt
O=C(O)c1cccc(CN2C(=O)S/C(=C/c3ccccc3[N+](=O)[O-])C2=O)c1	0.9	-5.2	-0.3	1.6	-6.1	nt
CN(CCC#N)C(=S)Nc1ccc(S(=O)(=O)N2CCOCC2)cc1	-2.2	-4.6	-7.3	-1.9	-0.4	nt
O=[N+]([O-])c1c(NCCCO)cc(Sc2nc3ccccc3s2)c2nonc12	2.4	14.6	26.1	8.2	17.2*	23.0*
CCCCCSc1nc(O)cc(=O)[nH]1	-1.8	-17.9	-3.4	-0.1	-2.0	nt
c1coc(-c2nc(-c3ccco3)c(-c3ccco3)nc2-c2ccco2)c1	-0.4	-4.9	55.2	0.6	25.9*	18.6*
O=C1NN(c2ccccc2)C(=O)/C1=C/c1ccc(Sc2cccc3ccccc23)o1	3.2	1.7	-5.4	5.3	1.4	nt
Cc1nnc(Sc2cc(NCCO)c([N+](=O)[O-])c3nonc23)s1	7.8	5.8	-7.3	0.0	17.9*	24.2*
CCC(=O)OCCNc1cc(Sc2nc3ccccc3s2)c2nonc2c1[N+](=O)[O-]	-0.5	-10.8	-4.3	-16.4	-0.3	nt
Cc1nn(-c2ccccc2)c2c1C(c1ccccc1)C(C#N)=C(N)O2 (stereo unspecified)	-2.5	-8.9	-3.4	0.6	16.4*	7.9
O=C(CN1CCN(C(c2ccccc2)c2ccccc2)CC1)NCc1ccccc1	-2.2	-2.7	-6.1	-0.7	14.4*	6.3
SMILES	Wee1 stabilizer	NCF1 inh	14-3-3 Bad inh	eIF4E-4G inh	RBBP9 inhibitor	RBBP9 confirm	others
Cc1ccc(NC2c3ncccc3C(=O)N2c2ccccc2C)cc1C (stereo unspecified)	0.1	0.5	93.8*	90.7*[fluorescence artefact?]	18.3*	24.3*
O=C(c1ccccc1)N1CCN(Cc2ccccc2C(F)(F)F)CC1	0.8	-8.8	43.7	2.5	6.8	nt
CCOC(=O)c1c(Cc2ccccc2)c[nH]c1C	1.5	-15.8	-8.5	1.4	3.7	nt
CC(c1ccccc1)C1CC(=O)N(c2cc(Cl)ccn2)C1=O (stereo unspecified)	8.7	-10.2	3.6	-0.6	-0.4	nt
Cc1ccc(CCP(=O)(O)CN2CCOCC2)cn1	1.1	-3.7	10.8	-1.0	17.6*	-1.7
COc1ccc2c(c1)CC(C1(O)C(=O)Nc3ccccc31)C2=O (stereo unspecified)	1.8	-5.8	-3.5	-11.3	19.0*	1.7
COc1ccc(OC)c2c1C(=O)C(Cl)=C(Cl)C2=O	5.5	90.3*	6.7	7.4	78.8*	81.4*
c1ccc(N/N=C(\Cc2nc3ccccc3[nH]2)c2ccccc2)cc1	-0.1	-8.5	-2.9	1.9	-5.3	nt
CC(=O)c1c(C(C)=O)c(C)n(-c2cccc3cccnc23)c1C	1.0	-10.7	4.1	1.1	28.7*	4.0
CC(C)=NOC(=O)c1c(C)noc1-c1snnc1C	0.6	-6.3	3.2	0.8	18.3*	3.8
COc1cccc(C2Nc3c(F)cc(Br)cc3C3C=CCC32)c1OC (stereo unspecified)	-2.2	-4.5	-20.0	0.3	-1.4	nt
Cc1nnnn1-c1ccc(CC(=O)O)cc1	-3.4	-1.9	-2.4	-6.2	-5.5	nt
O=[N+]([O-])c1cccc(-c2ccc(C(=S)N3CCOCC3)o2)c1	6.3	-3.4	-9.8	2.3	-2.4	nt
Cc1nnsc1C(=O)N1CCN(c2ccc(C#N)cn2)CC1	0.4	0.1	17.7	0.7	-6.4	nt
CC(=O)c1cccc(NC(=O)N2CCC(c3ccc(C)cc3)C2)c1 (stereo unspecified)	13.5*	7.2	-2.3	2.3	-4.6	nt	Wee1 degr conf=1.7
CCCCNC(=O)c1c(C)cc(=O)oc1C	2.7	-6.8	-0.3	3.5	16.1*	-1.5
COc1cc(-c2nnc(-c3cc(OC)c(OC)c(OC)c3)o2)cc(OC)c1OC	2.7	1.0	11.8	-1.2	-9.4	nt
